In ChEMBL document CHEMBL3390837, “Bridged tetrahydroisoquinolines as selective NADPH oxidase 2 (Nox2) inhibitors” (Medchemcomm, 2013):
pIC50: −log10 of the molar value.

Tests used:
NADPH oxidase 2 [1] = target: T1, NADPH oxidase 2 (Homo sapiens, UniProt P04839); assay: Inhibition of full length human NOX2 transfected in COS 22 cells assessed as inhibition of Phorbol 12-myristate 13-acetate-stimulated ROS generation by measuring H2O2 production by fluorescence assay in presence of superoxide dismutase; assay type: cell-based; conditions: for pIC50: read-out: IC50
T1 sequence (P04839 whole entry): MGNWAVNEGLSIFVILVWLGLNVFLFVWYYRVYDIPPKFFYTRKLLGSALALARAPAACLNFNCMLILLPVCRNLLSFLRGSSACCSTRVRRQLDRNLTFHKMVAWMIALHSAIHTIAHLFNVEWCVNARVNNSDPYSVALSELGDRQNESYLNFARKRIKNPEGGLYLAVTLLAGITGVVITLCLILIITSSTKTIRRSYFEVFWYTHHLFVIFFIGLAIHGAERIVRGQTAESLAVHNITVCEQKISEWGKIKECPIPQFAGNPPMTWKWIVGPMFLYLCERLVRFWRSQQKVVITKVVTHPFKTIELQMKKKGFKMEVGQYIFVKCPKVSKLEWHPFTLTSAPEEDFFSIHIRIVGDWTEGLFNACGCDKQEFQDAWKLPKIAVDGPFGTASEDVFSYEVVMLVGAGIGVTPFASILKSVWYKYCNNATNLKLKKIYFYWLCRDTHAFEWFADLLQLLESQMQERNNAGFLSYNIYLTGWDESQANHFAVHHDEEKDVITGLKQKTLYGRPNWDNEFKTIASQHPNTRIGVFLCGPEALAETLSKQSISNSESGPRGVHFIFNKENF
Method in brief: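 Intact COS-Nox2 cells in Hepes pH 7.4 buffer with 0.1 mM Amplex Red, 0.32 U/ml HRP and 150 U/mL SOD, drug 15 min at 37 °C; started with 5 µM PMA; fluorescence monitored 1 h at 37 °C; rate as RFU/min minus unstimulated cells; % of vehicle control.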

NADPH oxidase 5 = target: T2, NADPH oxidase 5 (Homo sapiens, UniProt Q96PH1); assay: Inhibition of full length human NOX5 transfected in HEK cells assessed as inhibition of ionomycin-stimulated ROS generation by chemiluminescence assay; assay type: cell-based, HEK293
T2 sequence (Q96PH1 whole entry): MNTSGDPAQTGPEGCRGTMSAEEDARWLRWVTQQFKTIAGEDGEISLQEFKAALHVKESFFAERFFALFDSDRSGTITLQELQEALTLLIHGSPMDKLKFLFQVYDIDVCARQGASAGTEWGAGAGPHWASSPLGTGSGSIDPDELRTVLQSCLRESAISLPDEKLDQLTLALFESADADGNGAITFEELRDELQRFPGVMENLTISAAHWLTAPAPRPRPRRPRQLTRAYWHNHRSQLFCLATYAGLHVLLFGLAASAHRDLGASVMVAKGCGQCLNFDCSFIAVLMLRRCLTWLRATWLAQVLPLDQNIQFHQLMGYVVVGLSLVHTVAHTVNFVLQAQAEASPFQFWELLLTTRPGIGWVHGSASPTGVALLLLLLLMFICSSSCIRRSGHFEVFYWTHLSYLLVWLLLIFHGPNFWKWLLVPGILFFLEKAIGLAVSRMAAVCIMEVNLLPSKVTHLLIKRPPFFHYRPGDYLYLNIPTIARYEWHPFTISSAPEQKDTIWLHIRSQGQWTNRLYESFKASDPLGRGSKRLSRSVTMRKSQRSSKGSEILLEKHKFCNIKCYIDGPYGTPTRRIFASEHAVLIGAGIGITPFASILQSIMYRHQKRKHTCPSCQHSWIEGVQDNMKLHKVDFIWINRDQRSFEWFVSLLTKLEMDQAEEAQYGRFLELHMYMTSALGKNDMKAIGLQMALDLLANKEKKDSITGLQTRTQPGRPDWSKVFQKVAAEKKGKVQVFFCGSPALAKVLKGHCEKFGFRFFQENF
Method in brief: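 HEK-Nox5 cells at 5 × 10⁴ cells/well in OPTIMEM, 10 min at 37 °C in PBS with L-012, then stimulated with 1 µM PMA/0.1 µM ionomycin; luminescence over time; SOD 150 U/mL used to confirm superoxide specificity. IC50 by three-parameter fit, Hill slope 1, top/bottom fixed 100/0.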

NADPH oxidase 4 = target: T3, NADPH oxidase 4 (Homo sapiens, UniProt Q9NPH5); assay: Inhibition of full length human NOX4 transfected in COS 22 cells assessed as inhibition of ROS generation by measuring H2O2 production by fluorescence assay; conditions: for IC50: cos 22; for pIC50: read-out: IC50
T3 sequence (Q9NPH5 whole entry): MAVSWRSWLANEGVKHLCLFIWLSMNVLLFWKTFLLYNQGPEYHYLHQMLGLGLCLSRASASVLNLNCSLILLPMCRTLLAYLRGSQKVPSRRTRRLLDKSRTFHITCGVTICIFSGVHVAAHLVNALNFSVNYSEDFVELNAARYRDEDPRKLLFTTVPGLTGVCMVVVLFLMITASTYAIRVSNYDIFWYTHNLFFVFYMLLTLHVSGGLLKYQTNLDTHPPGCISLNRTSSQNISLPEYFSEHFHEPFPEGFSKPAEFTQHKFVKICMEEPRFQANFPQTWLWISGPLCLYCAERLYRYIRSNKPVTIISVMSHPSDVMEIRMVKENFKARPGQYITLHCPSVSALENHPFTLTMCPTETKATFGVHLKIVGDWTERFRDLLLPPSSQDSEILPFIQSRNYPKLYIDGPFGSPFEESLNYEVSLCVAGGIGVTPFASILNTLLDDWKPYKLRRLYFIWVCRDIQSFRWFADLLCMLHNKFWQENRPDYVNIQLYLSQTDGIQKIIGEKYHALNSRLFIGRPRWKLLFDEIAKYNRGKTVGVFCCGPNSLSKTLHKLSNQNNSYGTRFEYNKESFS

NADPH oxidase 2 [2] = target: T1, NADPH oxidase 2; assay: Inhibition of full length human NOX2 transfected in COS 22 cells assessed as inhibition of Phorbol 12-myristate 13-acetate-stimulated ROS generation by chemiluminescence assay; assay type: cell-based; conditions: for pIC50: read-out: IC50
Method in brief: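 COS-Nox2 (COS-7 stably expressing human p22phox, Nox2, p47phox, p67phox) plated in OPTIMEM at 2.5 x 10³ cells/well; 10 min at 37 °C in PBS with L-012, then stimulated with 5 µM PMA; luminescence followed over time; superoxide specificity checked with SOD 150 U/mL. IC50 by three-parameter non-linear fit, Hill slope 1, top/bottom fixed 100/0.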

[3] = target: Xanthine dehydrogenase/oxidase (Bos taurus, UniProt P80457); assay: Inhibition of bovine milk xanthine oxidase assessed as hypoxanthine-stimulated ROS generation by measuring H2O2 production at 25 to 50 uM by fluorescence assay; conditions: cattle
NADPH oxidase 1 = target: T4, NADPH oxidase 1 (Homo sapiens, UniProt Q9Y5S8); assay: Inhibition of full length human NOX1 transfected in COS 22 cells assessed as inhibition of constitutive ROS generation by chemiluminescence assay; conditions: for pIC50: read-out: IC50
T4 sequence (Q9Y5S8 whole entry): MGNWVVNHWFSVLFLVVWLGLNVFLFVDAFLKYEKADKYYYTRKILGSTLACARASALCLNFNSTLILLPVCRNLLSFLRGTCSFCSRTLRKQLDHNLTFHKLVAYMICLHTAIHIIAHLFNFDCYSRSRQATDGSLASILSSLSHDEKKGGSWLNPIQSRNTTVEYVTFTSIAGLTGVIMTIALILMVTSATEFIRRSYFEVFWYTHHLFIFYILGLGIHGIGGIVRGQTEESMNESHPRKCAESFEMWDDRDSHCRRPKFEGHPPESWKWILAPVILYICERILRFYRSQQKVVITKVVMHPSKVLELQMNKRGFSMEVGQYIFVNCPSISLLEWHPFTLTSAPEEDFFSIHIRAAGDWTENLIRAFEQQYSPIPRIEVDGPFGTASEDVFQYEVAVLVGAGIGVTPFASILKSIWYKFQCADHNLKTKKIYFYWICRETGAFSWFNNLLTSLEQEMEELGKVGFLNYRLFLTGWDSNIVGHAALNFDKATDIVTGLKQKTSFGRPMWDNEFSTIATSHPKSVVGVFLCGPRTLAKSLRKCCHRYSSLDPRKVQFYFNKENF

[4] = Cytotoxicity against african green monkey COS7 cells expressing human p22phox assessed as cell viability at 25 to 50 uM after 15 mins by luminogenic assay; assay type: cell-based; conditions: chlorocebus aethiops, cos-7, 0.25 h
Method in brief: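 COS-22 cells plated at 2.5 x 10³ cells/well in OPTIMEM, exposed 15 min to compounds at various concentrations; dead-cell protease release read with luminogenic AAF peptide substrate, signal before and after digitonin used to derive % dead; reported as % live cells (100 − % dead) per well.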

Xanthine dehydrogenase/oxidase, sequence (P80457 whole entry): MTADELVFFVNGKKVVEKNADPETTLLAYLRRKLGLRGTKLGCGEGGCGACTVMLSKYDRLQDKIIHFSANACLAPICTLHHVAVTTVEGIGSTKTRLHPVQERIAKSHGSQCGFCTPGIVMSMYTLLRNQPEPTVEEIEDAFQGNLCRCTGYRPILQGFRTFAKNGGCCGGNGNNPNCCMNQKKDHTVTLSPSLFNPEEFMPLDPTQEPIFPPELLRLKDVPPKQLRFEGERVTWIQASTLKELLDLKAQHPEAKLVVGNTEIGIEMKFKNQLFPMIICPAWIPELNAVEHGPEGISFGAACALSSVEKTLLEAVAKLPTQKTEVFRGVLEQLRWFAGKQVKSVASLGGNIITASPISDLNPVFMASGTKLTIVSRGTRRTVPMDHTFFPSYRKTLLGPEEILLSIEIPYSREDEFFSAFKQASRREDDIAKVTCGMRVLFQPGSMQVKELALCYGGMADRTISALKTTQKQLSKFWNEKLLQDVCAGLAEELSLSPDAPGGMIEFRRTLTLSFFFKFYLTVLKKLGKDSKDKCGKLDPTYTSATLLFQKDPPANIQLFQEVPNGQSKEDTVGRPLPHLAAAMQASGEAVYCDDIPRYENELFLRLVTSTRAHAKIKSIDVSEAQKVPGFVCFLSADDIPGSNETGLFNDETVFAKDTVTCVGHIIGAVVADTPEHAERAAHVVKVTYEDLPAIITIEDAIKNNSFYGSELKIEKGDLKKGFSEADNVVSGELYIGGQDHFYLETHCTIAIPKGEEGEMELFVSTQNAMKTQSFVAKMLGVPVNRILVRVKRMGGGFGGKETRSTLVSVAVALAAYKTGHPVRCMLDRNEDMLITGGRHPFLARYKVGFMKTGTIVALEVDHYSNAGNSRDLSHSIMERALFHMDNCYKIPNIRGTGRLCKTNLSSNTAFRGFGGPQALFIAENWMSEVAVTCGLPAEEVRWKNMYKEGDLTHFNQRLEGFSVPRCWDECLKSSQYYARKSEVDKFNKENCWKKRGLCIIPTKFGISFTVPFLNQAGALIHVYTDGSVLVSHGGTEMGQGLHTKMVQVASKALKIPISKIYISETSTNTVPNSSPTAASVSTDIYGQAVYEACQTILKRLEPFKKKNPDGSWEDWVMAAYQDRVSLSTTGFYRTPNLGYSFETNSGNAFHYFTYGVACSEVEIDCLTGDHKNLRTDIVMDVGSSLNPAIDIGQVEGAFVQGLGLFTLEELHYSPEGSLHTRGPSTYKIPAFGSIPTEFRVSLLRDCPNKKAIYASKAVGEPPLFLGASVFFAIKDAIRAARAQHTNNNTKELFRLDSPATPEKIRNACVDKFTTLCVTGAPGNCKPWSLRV

Structure (SMILES) | pIC50 (NADPH oxidase 2 [1]) | pIC50 (NADPH oxidase 5) | IC50 (NADPH oxidase 4) | pIC50 (NADPH oxidase 2 [2]) | inhibition (INH) [3] | pIC50 (NADPH oxidase 1) | pIC50 (NADPH oxidase 4) | Activity [4] | IC50 (NADPH oxidase 2 [1]; cos 22) | IC50 (NADPH oxidase 2 [2]; cos 22) | IC50 (NADPH oxidase 1; cos 22)
C=C(C)C[C@@H]1N[C@H]2CC(C)(C)[C@@H]1c1ccccc12 (racemic) | < 4.00 | < 4.00 | Not Active | < 4.00 | Not Active | < 4.00 |  |  |  |  | 
CC(C)C[C@@H]1N[C@H]2CC(C)(C)[C@@H]1c1c(Br)cccc12 (racemic) | 4.11 | 4.74 |  | 4.51 | Not Active | 4.49 | < 4.00 | Non-toxic |  |  | 
C=C(C)C[C@H]1[C@H]2c3ccccc3[C@H](CC2(C)C)N1Cc1cccc(F)c1 (racemic) | 4.52 | 4.30 |  | 4.17 | Not Active | < 4.00 | < 4.00 |  |  |  | 
C=C(C)C[C@H]1[C@H]2c3c(Br)cccc3[C@H](CC2(C)C)N1Cc1ccnc2ccccc12 (racemic) | < 4.00 | < 4.00 | Not Active | < 4.00 | Not Active | < 4.00 |  |  |  |  | 
C=C(C)C[C@H]1[C@H]2c3c(Br)cccc3[C@H](CC2(C)C)N1Cc1c[nH]c2ccccc12 (racemic) | < 4.00 | < 4.00 | Not Active | < 4.00 | Not Active | < 4.00 |  |  |  |  | 
C=C(C)C[C@H]1[C@H]2c3c(Br)cccc3[C@H](CC2(C)C)N1Cc1ccc2c(c1)OCO2 (racemic) | 4.40 | < 4.00 |  | 4.06 | Not Active | < 4.00 | < 4.00 |  |  |  | 
C=C(C)C[C@H]1[C@H]2c3c(Br)cccc3[C@H](CC2(C)C)N1Cc1cc(C)on1 (racemic) | 4.92 | 4.51 |  | 4.32 | Not Active | < 4.00 | < 4.00 |  |  |  | 
C=C(C)C[C@H]1[C@H]2c3c(Br)cccc3[C@H](CC2(C)C)N1Cc1cccc(F)c1 (racemic) | 4.29 | 4.10 |  | 4.17 | Not Active | < 4.00 | < 4.00 |  |  |  | 
C=C(C)C[C@H]1[C@H]2c3c(Br)cccc3[C@H](CC2(C)C)N1CCCCC (racemic) | 4.70 | < 4.00 |  | 4.70 | Not Active | < 4.00 | < 4.00 |  |  |  | 
C=C(C)C[C@H]1[C@H]2c3c(Br)cccc3[C@H](CC2(C)C)N1Cc1cccs1 (racemic) | 4.49 | < 4.00 | Not Active | 4.42 | Not Active | < 4.00 |  |  |  |  | 
C=C(C)C[C@@H]1N[C@H]2CC(C)(C)[C@@H]1c1c(-c3ccc(Cl)c(Cl)c3)cccc12 (racemic) | 4.19 | 4.85 |  | 5.05 | Not Active | < 4.00 | < 4.00 |  |  |  | 
C=C(C)C[C@@H]1N[C@H]2CC(C)(C)[C@@H]1c1c(-c3cccnc3)cccc12 (racemic) |  |  |  |  | Not Active |  |  |  | Not Active | Not Active | 
C=C(C)C[C@H]1[C@H]2c3c(-c4ccc(Cl)c(Cl)c4)cccc3[C@H](CC2(C)C)N1Cc1ccc2c(c1)OCO2 (racemic) | < 4.00 | < 4.00 | Not Active | < 4.00 | Not Active | < 4.00 |  |  |  |  | 
C=C(C)C[C@H]1[C@H]2c3c(-c4ccc(Cl)c(Cl)c4)cccc3[C@H](CC2(C)C)N1CCCCC (racemic) | 4.10 | < 4.00 |  | < 4.00 | Not Active | < 4.00 | < 4.00 |  |  |  | 
C=C(C)C[C@H]1[C@H]2c3c(Br)cccc3[C@H](CC2(C)C)N1S(C)(=O)=O (racemic) | 4.57 | < 4.00 |  | < 4.00 | Not Active |  | < 4.00 |  |  |  | Not Active
C=C(C)C[C@H]1[C@H]2c3c(Br)cccc3[C@H](CC2(C)C)N1S(=O)(=O)c1ccc(F)cc1 (racemic) | < 4.00 | < 4.00 | Not Active | < 4.00 | Not Active | < 4.00 |  |  |  |  | 
[Cl-].c1ccc2c(c1)[I+]c1ccccc1-2 [DIPHENYLENEIODONIUM CHLORIDE] |  |  |  |  | Not Active |  |  |  |  |  | 
